The species named for series [1] is Homo sapiens. Kind of series: Modulation of patient derived full length SMN2 pre mRNA splicing assessed as restoration of functional SMN2 to protein level.
Series [2] deals with Salmonella typhimurium. Put plainly: Genotoxicity in Salmonella typhimurium TA1535 in presence of rat liver S9 fraction by Ames test. It is filed as toxicity. The following applies: salmonella enterica subsp. enterica serovar typhimurium. The gist of the method: (§1)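 Ames plate incorporation: strains grown overnight at 37 °C in nutrient broth (TA102 with 0.3 μg/mL tetracycline). Compound at 20–2000 μg/plate in top agar with histidine/biotin, plus rat liver S9 mix (NADP, glucose 6-phosphate, KCl, MgCl2, pH 7.4 phosphate). Vogel–Bonner plates incubated 37 °C, 2 days; colonies counted by image analysis. Positive: dose-dependent ≥2-fold (TA1535, TA98) or ≥1.5-fold (TA97, TA100, TA102) rise over background.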

The subject of series [3] is Salmonella typhimurium. Kind of series: Genotoxicity in Salmonella typhimurium TA100 in presence of rat liver S9 fraction by Ames test. It is filed as toxicity. The following applies: salmonella enterica subsp. enterica serovar typhimurium. In short, it runs like this: as §1
Series [4] relates to Salmonella typhimurium. Put plainly: Genotoxicity in Salmonella typhimurium TA102 in presence of rat liver S9 fraction by Ames test. It is filed as toxicity. The following applies: salmonella enterica subsp. enterica serovar typhimurium. In short, it runs like this: as §1
The test system of series [5] is Salmonella typhimurium. Kind of series: Genotoxicity in Salmonella typhimurium TA97 in presence of rat liver S9 fraction by Ames test. Format: toxicity. Conditions: salmonella enterica subsp. enterica serovar typhimurium. In short, it runs like this: as §1
Series [6] concerns Salmonella typhimurium. Put plainly: Genotoxicity in Salmonella typhimurium TA98 in presence of rat liver S9 fraction by Ames test. It is filed as toxicity. Conditions: salmonella enterica subsp. enterica serovar typhimurium. The gist of the method: as §1
Series [7] is filed under the species Homo sapiens. Kind of series: Modulation of patient derived full length SMN2 pre mRNA splicing assessed as inclusion of exon 7.
A short description of series [8]: Total AUC in wild type FVB mouse plasma at 10 mg/kg, po qd for 10 days by LC-MS/MS analysis. Format: ADME, organism-based. Set-up: dose 10 mg/kg, route oral, time AUCmax.
In series [9] the test system is Mus musculus. Kind of series: Induction of SMN protein levels in C/C-Allele SMA FVB mouse brain at 1 mg/kg, po qd for 10 days measured 1 hr post last dose by HTRF assay relative to control. Format: functional. In short, it runs like this: (§2)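 Adult C/C-allele SMA mice dosed orally once daily for 10 days at 1, 3 or 10 mg/kg. SMN protein in brain and quadriceps was expressed as % increase over vehicle-treated animals.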

Series [10] deals with Mus musculus. Kind of series: Induction of SMN protein levels in neonatal delta7 FVB mouse brain at 1 mg/kg, ip qd administered from postnatal day 3 to day 9 measured 1 hr post last dose by HTRF assay relative to control. Format: functional.
Series [11] deals with Mus musculus. Kind of series: Induction of SMN protein levels in C/C-Allele SMA FVB mouse brain at 10 mg/kg, po qd for 10 days measured 1 hr post last dose by HTRF assay relative to control. Format: functional. In short, it runs like this: as §2
Series [12] concerns Mus musculus. Kind of series: Induction of SMN protein levels in C/C-Allele SMA FVB mouse brain at 3 mg/kg, po qd for 10 days measured 1 hr post last dose by HTRF assay relative to control. Format: functional. The gist of the method:
as §2

In series [13] the test system is Mus musculus. Kind of series: Induction of SMN protein levels in neonatal delta7 FVB mouse brain at 0.3 mg/kg, ip qd administered from postnatal day 3 to day 9 measured 1 hr post last dose by HTRF assay relative to control. Format: functional.
In series [14] the test system is Mus musculus. Put plainly: Induction of SMN protein levels in neonatal delta7 FVB mouse brain at 3 mg/kg, ip qd administered from postnatal day 3 to day 9 measured 1 hr post last dose by HTRF assay relative to control. It is filed as functional.
A short description of series [15]: Total AUC in neonatal wild type FVB mouse plasma at 3 mg/kg, ip qd for 10 days by LC-MS/MS analysis. Set-up: dose 3 mg/kg, route intraperitoneal, time AUCmax. Format: ADME, organism-based. In short, it runs like this: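 Plasma AUC determined in a satellite group of neonatal (P10) wild-type mice dosed ip. Free AUC was calculated using the free fraction measured in serum from adult mice.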

Structures are written as SMILES. Active and inactive are the calls of the source. The rule behind the calls is not given here.

As to `Cc1cn2cc(NC(=O)c3ccc(N4CCNCC4)cc3)nc2c(C)n1`, the EC1.5 in series [1] was 775 nM.
On to `CCN1CCN(c2ccc3cc(-c4cn5cc(C)nc(C)c5n4)c(=O)oc3c2)C[C@@H]1C`, for which the Activity result in series [2], in series [3], in [4], in series [5] and in [6] was “Toxic” throughout.
Take `Cc1cn2cc(CCc3ccc(N4CCNCC4)cc3)nc2c(C)n1`: the EC1.5 result in series [1] and in [7] was “inactive” throughout.
For the molecule `Cc1cn2cc(C(=O)Nc3ccc(N4CCN(C)CC4)cc3)nc2c(C)n1`, the EC1.5 entry in series [1] and in series [7] was “inactive” in each case.
As for `Cc1nc2c(F)cc(NC(=O)c3ccc(N4CCNCC4)cc3F)cc2o1`, the Activity entry in [2], in series [3], in series [4], in series [5] and in series [6] was “Non-Toxic” in each case. For the same molecule, the EC1.5 was found to be 116 nM in [1] and 39 nM in series [7].
Regarding `Cc1cn2cc(-c3ccc4c(c3)OC(=O)N(C3CCNCC3)C4)nc2c(C)n1`, the EC1.5 entry in series [1] was “inactive”. In series [7], the EC1.5 stood at 4700 nM.
On to `COc1cc(N2CCNC(C)C2)ccc1C(=O)Nc1cn2cc(C)nc2cn1` (stereo not given), for which the EC1.5 in [1] is 206 nM; in series [7] it was 58 nM.
On to `Cc1cn2cc(NC(=O)c3c(F)cc(N4CCNCC4)cc3Cl)ncc2n1`, for which the EC1.5 in series [1] was determined as 8760 nM; in series [7], 2030 nM.
`Cc1cn2cc(N(C)C(=O)c3ccc(N4CCN(C)CC4)cc3)nc2c(C)n1`: the EC1.5 result in [1] and in series [7] was “inactive” in each case.
Consider `Cc1cn2cc(-c3ccc(C(=O)NC4CCN(C)CC4)cc3)nc2c(C)n1`, for which the EC1.5 result in series [1] and in [7] was “inactive” each time.
Consider `Cc1cn2cc(NC(=O)c3ccc(N4CCNC(C)(C)C4)cc3F)ncc2n1`, for which the figures for the EC1.5 in series [1] and in [7] were 504 nM and 31 nM, respectively.
For `Cc1cn2cc(NC(=O)c3ccc(N4CCN(C)CC4)cn3)nc2c(C)n1`, the EC1.5 in [1] came out at 1520 nM.
Regarding `Cc1cn2cc(C(=O)Nc3ccc(C4CCN(C)CC4)cc3)nc2c(C)n1`, the EC1.5 result in [1] and in series [7] was “inactive” throughout.
In the case of `Cc1cn2cc(-c3ccc(NC(=O)N4CCN(C)CC4)cc3)nc2c(C)n1`, the EC1.5 entry in [1] and in [7] was “inactive” each time.
As for `Cc1cn2cc(-c3ccc(NC(=O)C4CCN(C)CC4)cc3)nc2c(C)n1`, the EC1.5 entry in series [1] and in [7] was “inactive” each time.
Take `Cc1cn2cc(COc3ccc(N4CCNCC4)cc3)nc2c(C)n1`: the EC1.5 result in series [1] and in [7] was “inactive” throughout.
On to `Cc1cn2cc(-c3cc4ccc(N5CCN(C)CC5)cc4c(=O)o3)nc2c(C)n1`, for which the Activity result in [2], in series [3], in [4], in series [5] and in [6] was “Toxic” in each case. For the same molecule, the EC1.5 in [7] came out at 25 nM.
Regarding `Cc1cn2cc(NC(=O)c3ccc(C4CCNCC4)cc3)nc2c(C)n1`, the EC1.5 in series [1] was 3800 nM; in series [7], 820 nM.
Regarding `Cc1cn2cc(NC(=O)c3ccc(N4CCNCC4)cc3F)ncc2n1`, the Activity entry in [2], in [3], in series [4], in [5] and in series [6] was “Non-Toxic” in each case. The EC1.5 in series [1] was 87 nM; in series [7] it was 37 nM.
Turning to `CC[C@@H]1CN(c2ccc(C(=O)Nc3cn4cc(C)nc4cn3)c(F)c2)CCN1`, the figures for the exposure (AUC) at 240 h in series [8] and in series [15] were 19000 ng·h/mL and 3730 ng·h/mL, respectively. Besides, the Activity in series [9] was determined as 19%; in series [10], 66%; in series [11] it was 217%; in series [12], 45%; in series [13], 0%; in [14], 117%. Moreover, the EC1.5 in [1] was 158 nM; in series [7] it was 29 nM.
Turning to `Cc1cn2cc(NC(=O)c3ccc(N4CCNC(C)C4)cc3F)c(C)cc2n1` (stereo not given), the Activity entry in series [2], in [3], in [4], in series [5] and in [6] was “Non-Toxic” each time. The results for the EC1.5 in [1] and in series [7] were 152 nM and 40 nM, respectively.
For `Cc1cn2cc(NC(=O)c3cc(F)c(N4CCNC(C)C4)cc3F)ncc2n1` (stereo not given), the EC1.5 was found to be 495 nM in series [1] and 85 nM in series [7].
For `Cc1cn2cc(NC(=O)c3ccc(N4CCC(N5CCCC5)C4)cc3F)nc2c(C)n1` (stereo not given) the same measures were 86 nM and 29 nM.
For `Cc1cn2cc(/C=C/c3ccc(N4CCNCC4)cc3)nc2c(C)n1`, the EC1.5 in series [1] was 8420 nM; in series [7], 4410 nM.
The like results for `Cc1cn2cc(NC(=O)c3ccc(N4CCN(C)CC4)cc3F)nc2c(C)n1` were, in that order, 560 nM and 232 nM.
For `Cc1cn2cc(-c3ccc4c(c3)CCN(C3CCNCC3)C4=O)nc2c(C)n1` the same measures were “inactive” and 530 nM.
For `Cc1cn2cc(NC(=O)c3ccc(N4CCNCC4)cc3F)cc(F)c2n1`, the Activity result in series [2], in series [3], in series [4], in [5] and in series [6] was “Toxic” in each case. In addition, the EC1.5 came to 27 nM in series [1] and 11 nM in series [7].
Consider `Cc1cn2cc(NC(=O)c3ccc(N4CCN(N5CCCC5)CC4)cc3F)nc2c(C)n1`, for which the values for the EC1.5 in series [1] and in [7] were 200 nM and 100 nM, respectively.
On to `Cc1cn2cc(NC(=O)c3ccc(N4CCN[C@H](C)C4)cc3F)ncc2n1`, for which the EC1.5 worked out at 122 nM in series [1] and 15 nM in [7].
The like results for `Cc1cn2cc(NC(=O)c3ccc(N4CCNCC4)cc3)ncc2n1` were, in that order, 2250 nM and 1040 nM.
The like results for `Cc1cn2cc(NC(=O)c3ccc(C4CCN(C)C4)cc3F)nc2c(C)n1` (stereo not given) were, in that order, 176 nM and 91 nM.
For `Cc1cn2cc(NC(=O)c3ccc(N4CCNC(C)C4)c(F)c3F)ncc2n1` (stereo not given) the same measures were 603 nM and 165 nM.
For the molecule `CC[C@H]1CN(c2ccc(C(=O)Nc3cn4cc(C)nc4cn3)c(F)c2)CCN1`, the AUC at 240 h in series [8] is 27100 ng·h/mL; in [15] it was 4450 ng·h/mL. Moreover, the Activity in [9] is given as 22%; in series [10], 53%; in series [11], 260%; in series [12], 81%; in series [13], 26%; in [14], 100%. Moreover, the EC1.5 is 246 nM in [1] and 12 nM in series [7].
For the molecule `Cc1cn2cc(NC(=O)c3ccc(N4CCNC(C(C)C)C4)cc3F)ncc2n1` (stereo not given), the EC1.5 in series [1] was determined as 265 nM; in series [7], 106 nM.
For `COc1nc(N2CCNCC2)ccc1C(=O)Nc1cn2cc(C)nc2cn1` the same measures were 555 nM and 129 nM.
As for `Cc1cn2nc(NC(=O)c3ccc(N4CCNC(C)C4)cc3F)nc2c(C)n1` (stereo not given), the Activity entry in series [2], in [3], in [4], in [5] and in [6] was “Non-Toxic” each time. Moreover, the EC1.5 result in series [1] and in series [7] was “inactive” throughout.
For the molecule `Cc1cn2cc(C#Cc3ccc(N4CCN(C)CC4)cc3)nc2c(C)n1`, the EC1.5 result in [1] and in series [7] was “inactive” each time.

The values above are taken from ChEMBL document CHEMBL4049449, “Discovery of a Novel Class of Survival Motor Neuron 2 Splicing Modifiers for the Treatment of Spinal Muscular Atrophy” (J Med Chem, 2017).
